# pIC50: −log10 of the molar value. Active and inactive are the calls of the source. The calls are words filed in the database; no cut-off is given here.
# Legend:
# [1] = target: Acetylcholinesterase (Electrophorus electricus, UniProt O42275); assay: Inhibition of electric eel AChE using acetylthiocholine iodide as substrate preincubated for 5 mins followed by substrate addition measured after 2 mins by Ellman's method
# [2] = target: Cholinesterase (Equus caballus, UniProt P81908); assay: Inhibition of equine serum BuChE using butyrylthiocholine iodide as substrate preincubated for 5 mins followed by substrate addition measured after 2 mins by Ellman's method
# Cholinesterase, sequence (P81908 whole entry): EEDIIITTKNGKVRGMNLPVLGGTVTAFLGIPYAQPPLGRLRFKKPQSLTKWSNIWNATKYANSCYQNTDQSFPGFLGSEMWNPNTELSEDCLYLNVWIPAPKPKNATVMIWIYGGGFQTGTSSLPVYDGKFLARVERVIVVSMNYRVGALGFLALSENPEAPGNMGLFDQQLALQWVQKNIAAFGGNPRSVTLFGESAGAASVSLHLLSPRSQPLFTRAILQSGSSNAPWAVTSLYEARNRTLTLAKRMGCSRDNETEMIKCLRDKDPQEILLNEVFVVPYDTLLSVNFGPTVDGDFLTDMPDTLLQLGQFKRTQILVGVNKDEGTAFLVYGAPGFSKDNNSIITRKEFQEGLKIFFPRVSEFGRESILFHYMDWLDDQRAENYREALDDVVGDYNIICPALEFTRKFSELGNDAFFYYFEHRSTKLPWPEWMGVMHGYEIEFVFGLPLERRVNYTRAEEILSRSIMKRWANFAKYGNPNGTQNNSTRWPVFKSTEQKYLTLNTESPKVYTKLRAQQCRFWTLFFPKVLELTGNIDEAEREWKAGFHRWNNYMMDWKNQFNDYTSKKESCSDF
# In short: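 BuChE from equine serum (0.06 U/mL) in 0.1 M phosphate buffer pH 8.0, compounds diluted from ethanol stocks to 1-100 µM final, standing 5 min before DTNB. Started with 0.075 M butyrylthiocholine; A412 read 2 min later at 25°C. Enzyme-free blanks and inhibitor-free full-activity controls included. Triplicates; IC50 from nonlinear regression of concentration-inhibition data.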
# [3] = Selectivity index, ratio of IC50 for equine serum BuChE to IC50 for electric eel AChE
# In short: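 Ratio of IC50 values from the modified Ellman assay. Equine serum BuChE (0.06 U/mL) and electric eel AChE (0.22 U/mL), each in 0.1 M phosphate pH 8.0 with DTNB and 0.075 M thiocholine substrate, A412 at 2 min, 25°C. IC50s were means of three experiments.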
# [4] = target: T1, Amyloid-beta precursor protein (Homo sapiens, UniProt P05067); assay: Inhibition of self-induced amyloid beta (1 to 42) (unknown origin) aggregation at 25 uM incubated for 48 hrs measured after 5 mins by thioflavin-T fluorescence assay
# T1 sequence (P05067 whole entry): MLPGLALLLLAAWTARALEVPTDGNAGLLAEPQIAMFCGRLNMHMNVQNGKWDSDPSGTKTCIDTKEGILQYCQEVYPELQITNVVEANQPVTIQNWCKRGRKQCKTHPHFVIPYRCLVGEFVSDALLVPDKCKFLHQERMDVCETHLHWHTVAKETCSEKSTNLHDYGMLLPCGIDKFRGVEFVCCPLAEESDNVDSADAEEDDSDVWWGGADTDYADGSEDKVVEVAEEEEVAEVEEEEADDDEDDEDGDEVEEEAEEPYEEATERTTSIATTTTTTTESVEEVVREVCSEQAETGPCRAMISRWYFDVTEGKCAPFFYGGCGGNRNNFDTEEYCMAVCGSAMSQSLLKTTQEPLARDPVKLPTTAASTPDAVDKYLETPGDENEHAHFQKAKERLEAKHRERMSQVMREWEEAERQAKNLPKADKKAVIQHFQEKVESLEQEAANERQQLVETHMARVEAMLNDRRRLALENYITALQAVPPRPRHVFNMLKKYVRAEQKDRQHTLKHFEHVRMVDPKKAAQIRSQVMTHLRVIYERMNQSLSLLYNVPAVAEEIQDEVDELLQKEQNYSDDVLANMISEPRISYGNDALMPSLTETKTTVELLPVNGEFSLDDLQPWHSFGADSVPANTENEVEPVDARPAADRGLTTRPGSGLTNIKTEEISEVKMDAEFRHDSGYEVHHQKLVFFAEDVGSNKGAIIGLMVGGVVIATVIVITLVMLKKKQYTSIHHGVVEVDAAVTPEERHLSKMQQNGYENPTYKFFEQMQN
# In short: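 Aβ1-42 pretreated with HFIP, then diluted in 50 mM phosphate buffer pH 7.4 to 25 μM final. Incubated ± compound (25 μM) at 37°C for 48 h, then diluted in 50 mM glycine–NaOH pH 8.0 containing 5 μM thioflavin-T. Fluorescence read 5 min later (ex 450/em 485 nm). Inhibition % = (1−IFi/IFc)×100 after background subtraction; triplicate.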
# [5] = target: T1, Amyloid-beta precursor protein; assay: Inhibition of self-induced amyloid beta (1 to 42) (unknown origin) aggregation incubated for 48 hrs measured after 5 mins by thioflavin-T fluorescence assay
# [6] = target: T1, Amyloid-beta precursor protein; assay: Potency index, ratio of curcumin IC50 to compound IC50 for self-induced amyloid beta (1 to 42) (unknown origin) aggregation
# [7] = Cytotoxicity against human SH-SY5Y cells assessed as cell viability at 50 uM after 48 hrs by MTT assay; type: cell-based; settings: read-out: Activity
# In short: (§1)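 SH-SY5Y cells grown in DMEM with 10% FBS and 1% penicillin-streptomycin at 37°C, 5% CO2. Plated at 2000 cells/well and cultured 24 h, then exposed 48 h to compound at 1-100 μM (DMSO stock diluted in complete medium). MTT added for 4 h, formazan dissolved in DMSO, absorbance read at 570 nm (reference 630 nm). Triplicates; three independent experiments.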
# [8] = Cytotoxicity against human SH-SY5Y cells assessed as cell viability at 75 uM after 48 hrs by MTT assay; type: cell-based; settings: read-out: Activity; in short: as §1
# [9] = Cytotoxicity against human SH-SY5Y cells assessed as cell viability at 100 uM after 48 hrs by MTT assay; type: cell-based; settings: read-out: Activity; in short: as §1
# [10] = system: SH-SY5Y; assay: Cytotoxicity against human SH-SY5Y cells assessed as decrease in cell viability up to 100 uM after 24 hrs by MTT assay; type: cell-based
# [11] = target: Acetylcholinesterase (Electrophorus electricus) (UniProt O42275); assay: Mixed type inhibition of electric eel AChE at 10 to 40 nM preincubated with enzyme for 15 mins followed by substrate addition by Lineweaver-Burk plot analysis
# Acetylcholinesterase (Electrophorus electricus), sequence (O42275 24-633 limits assumed): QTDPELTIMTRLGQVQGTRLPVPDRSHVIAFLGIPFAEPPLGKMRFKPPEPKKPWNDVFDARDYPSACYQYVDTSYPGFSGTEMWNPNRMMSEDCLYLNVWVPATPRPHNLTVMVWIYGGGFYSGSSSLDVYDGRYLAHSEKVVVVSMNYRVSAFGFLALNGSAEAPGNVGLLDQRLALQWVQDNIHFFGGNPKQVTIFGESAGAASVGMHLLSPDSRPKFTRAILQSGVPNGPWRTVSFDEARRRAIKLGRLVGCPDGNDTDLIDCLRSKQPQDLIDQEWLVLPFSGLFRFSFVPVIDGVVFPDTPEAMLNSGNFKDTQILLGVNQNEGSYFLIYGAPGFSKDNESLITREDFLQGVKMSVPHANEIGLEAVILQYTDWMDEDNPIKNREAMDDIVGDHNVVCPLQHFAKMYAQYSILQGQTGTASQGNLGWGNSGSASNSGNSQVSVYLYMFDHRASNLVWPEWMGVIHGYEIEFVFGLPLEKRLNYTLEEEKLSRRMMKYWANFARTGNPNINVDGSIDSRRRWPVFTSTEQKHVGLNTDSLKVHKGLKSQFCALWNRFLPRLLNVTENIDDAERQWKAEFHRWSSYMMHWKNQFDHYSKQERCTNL
# In short: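 Electric eel AChE with the compound, preincubated at 37°C for 15 min before substrate addition. Reciprocal (Lineweaver-Burk) plots were drawn, and their slopes were plotted against inhibitor concentration in a weighted analysis. Ki was taken as the ratio of plot intercept to slope.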
# [12] = target: T1, Amyloid-beta precursor protein; assay: Inhibition of amyloid beta (1 to 42) (unknown origin) aggregation at 25 uM after 72 hrs by transmission electron microscopy
# In short: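 Aβ1-42 stock diluted in 20 mM phosphate buffer (pH 7.4) at 4°C, then incubated at 37°C with or without compound. Final concentrations per methods: peptide 50 μM, compound 25 μM; figure legend gives 25 μM each. Incubation time given as 48 h (methods) and 72 h (text). Samples placed on carbon-coated grids, stained with 1% uranyl acetate and imaged by TEM.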
# [13] = system: SH-SY5Y; assay: Antioxidant activity in human SH-SY5Y cells assessed as inhibition of H2O2-induced ROS production at 10 to 20 uM after 24 hrs by DCFH-DA fluorescent assay; type: functional, cell-based
# In short: (§2)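 SH-SY5Y cells seeded at 2 × 10^4/well and exposed 24 h to H2O2 (200 μM) with or without compound at 5, 10 and 20 μM. Intracellular ROS then probed with DCFH-DA for 20 min and total DCF fluorescence read on a plate reader. Mean ± S.D of three experiments, each in triplicate; one-way ANOVA with Bonferroni test.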
# [14] = system: SH-SY5Y; assay: Neuroprotective activity against H2O2-induced neurotoxicity in human SH-SY5Y cells assessed as cell viability after 24 hrs by MTT assay relative to control; type: functional, cell-based
# In short: (§3)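 SH-SY5Y cells seeded at 2 × 10^4/well and incubated 24 h. Medium then replaced with serum-free DMEM containing 200 μM H2O2 plus compound (5, 10, 20 μM) at 37°C for 24 h. Viability measured by MTT as % of untreated control, and morphology photographed under phase-contrast microscopy. Mean ± S.D of three experiments in triplicate; ANOVA with Bonferroni test.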
# [15] = system: SH-SY5Y; assay: Neuroprotective activity against H2O2-induced neurotoxicity in human SH-SY5Y cells assessed as change in cell morphology at 20 uM after 24 hrs by phase contrast microscopy; type: functional, cell-based; in short: as §3
# [16] = system: SH-SY5Y; assay: Neuroprotective activity against H2O2-induced cell death in human SH-SY5Y cells at 20 uM after 24 hrs by phase contrast microscopy; type: functional, cell-based; in short: as §3
# [17] = system: SH-SY5Y; assay: Neuroprotective activity against amyloid beta (1 to 42)-induced neurotoxicity in human SH-SY5Y cells assessed as cell viability treated for 24 hrs measured after 48 hrs by MTT assay; type: functional, cell-based
# In short: (§4)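 Aβ1-42 treated with HFIP (1 mg/ml), sonicated, left 24 h at room temperature and lyophilized; film dissolved in DMSO. SH-SY5Y cells plated at 2 × 10^4/well and allowed to attach 24 h. Aβ (25 μM) added ± compound (5-20 μM) in fresh medium. Viability measured by MTT as % of control after 48 h (methods; text says 24 h co-treatment). Morphology imaged by phase-contrast microscopy.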
# [18] = system: SH-SY5Y; assay: Neuroprotective activity against amyloid beta (1 to 42)-induced neurotoxicity in human SH-SY5Y cells assessed as change in cell morphology at 20 uM after 24 hrs by phase contrast microscopy; type: functional, cell-based; in short: as §4
# [19] = Cytotoxicity against human SH-SY5Y cells assessed as cell viability at 1 uM after 48 hrs by MTT assay; type: cell-based; settings: read-out: Activity; in short: as §1
# [20] = Cytotoxicity against human SH-SY5Y cells assessed as cell viability at 5 uM after 48 hrs by MTT assay; type: cell-based; settings: read-out: Activity; in short: as §1
# [21] = Cytotoxicity against human SH-SY5Y cells assessed as cell viability at 10 uM after 48 hrs by MTT assay; type: cell-based; settings: read-out: Activity; in short: as §1
# [22] = Cytotoxicity against human SH-SY5Y cells assessed as cell viability at 25 uM after 48 hrs by MTT assay; type: cell-based; settings: read-out: Activity; in short: as §1
# [23] = system: SH-SY5Y; assay: Cytotoxicity against human SH-SY5Y cells assessed as decrease in cell viability after 48 hrs by MTT assay; type: cell-based; in short: as §1
# [24] = system: SH-SY5Y; assay: […] in human SH-SY5Y cells at 5 to 20 uM after 24 hrs by DCFH-DA fluorescent assay; type: ADME, cell-based
# [25] = system: SH-SY5Y; assay: Antioxidant activity in human SH-SY5Y cells assessed as inhibition of H2O2-induced ROS production after 24 hrs by DCFH-DA fluorescent assay; type: functional, cell-based; in short: as §2
# Acetylcholinesterase, sequence (O42275 whole entry): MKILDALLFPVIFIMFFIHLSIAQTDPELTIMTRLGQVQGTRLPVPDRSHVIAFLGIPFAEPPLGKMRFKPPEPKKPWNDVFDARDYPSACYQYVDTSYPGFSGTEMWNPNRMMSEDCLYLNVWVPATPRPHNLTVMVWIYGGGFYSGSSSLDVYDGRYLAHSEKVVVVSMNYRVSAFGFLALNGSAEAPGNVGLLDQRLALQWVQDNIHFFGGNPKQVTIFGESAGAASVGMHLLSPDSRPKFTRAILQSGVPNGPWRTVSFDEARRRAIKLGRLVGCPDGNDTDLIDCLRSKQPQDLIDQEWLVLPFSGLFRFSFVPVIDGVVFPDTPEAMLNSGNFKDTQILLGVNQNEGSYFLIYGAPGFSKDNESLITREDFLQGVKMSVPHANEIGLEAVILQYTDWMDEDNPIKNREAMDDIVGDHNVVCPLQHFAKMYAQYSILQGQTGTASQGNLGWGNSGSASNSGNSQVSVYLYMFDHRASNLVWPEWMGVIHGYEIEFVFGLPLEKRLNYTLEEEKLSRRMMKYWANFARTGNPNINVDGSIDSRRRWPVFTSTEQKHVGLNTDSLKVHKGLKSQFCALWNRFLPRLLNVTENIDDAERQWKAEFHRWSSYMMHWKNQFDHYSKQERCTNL
SMILES,pIC50 [1],pIC50 [2],Ratio IC50 [3],inhibition [4] [%],also measured
O=C1C(=Cc2ccc(N3CCN(C(c4ccccc4)c4ccccc4)CC3)cc2)C(=O)c2ccccc21,7.21,5.47,54.9,80.6,pIC50 [5]: 4.93; Ratio IC50 [6]: 1.5
Cc1ccc(N2CCN(c3ccc(C=C4C(=O)c5ccccc5C4=O)cc3)CC2)c(C)c1,6.53,6.38,1.39,69.9,–
O=C1C(=Cc2ccc(N3CCN(c4ncccn4)CC3)cc2)C(=O)c2ccccc21,7.44,5.56,77.1,80.9,"viability at 48 h, 50 µM [7]: 89.6%; viability at 48 h, 75 µM [8]: 86.3%; viability at 48 h, 100 µM [9]: 82.3%; Activity [10]: Non-toxic; pIC50 [5]: 5.00; Ratio IC50 [6]: 1.5; inhibition [11]: Active; inhibition [12]: Active; inhibition [13]: Active; Activity [14]: Dose-dependent effect; Activity [15]: Active; Activity [16]: Active; Activity [17]: Dose-dependent effect; Activity [18]: Active; viability at 48 h, 1 µM [19]: 98.1%; viability at 48 h, 5 µM [20]: 96.4%; viability at 48 h, 10 µM [21]: 95.3%; viability at 48 h, 25 µM [22]: 93.9%"
O=C1C(=Cc2ccc(N3CCN(c4ccc(C(F)(F)F)cc4)CC3)cc2)C(=O)c2ccccc21,6.85,5.67,15.1,74.9,–
O=C1C(=Cc2ccc(N3CCN(c4ccccc4)CC3)cc2)C(=O)c2ccccc21,5.61,5.33,1.9,57.3,–
O=C1C(=Cc2ccc(N3CCN(c4ccccn4)CC3)cc2)C(=O)c2ccccc21,6.95,6.06,7.8,70.9,–
O=C1C(=Cc2ccc(N3CCN(Cc4ccc5c(c4)OCO5)CC3)cc2)C(=O)c2ccccc21,6.88,5.37,33.8,71.8,–
O=C1C(=Cc2ccc(N3CCN(c4ccc(Cl)cc4)CC3)cc2)C(=O)c2ccccc21,6.64,5.96,4.8,60.8,–
O=C1C(=Cc2ccc(N3CCN(C(=O)c4ccccc4)CC3)cc2)C(=O)c2ccccc21,4.85,4.87,0.9,53.9,–
O=C1C(=Cc2ccc(N3CCN(c4ccc(F)cc4)CC3)cc2)C(=O)c2ccccc21,6.76,5.29,29.6,61.8,–
O=C1C(=Cc2ccc(N3CCN(C(=O)c4ccco4)CC3)cc2)C(=O)c2ccccc21,7.32,5.58,54.2,82.2,"viability at 48 h, 50 µM [7]: 89.6%; viability at 48 h, 75 µM [8]: 86.3%; viability at 48 h, 100 µM [9]: 82.3%; Activity [10]: Non-toxic; Activity [23]: Dose-dependent effect; Activity [24]: Non-toxic; pIC50 [5]: 5.04; Ratio IC50 [6]: 1.5; inhibition [12]: Active; inhibition [25]: Dose-dependent effect; Activity [14]: Dose-dependent effect; Activity [15]: Active; Activity [16]: Active; Activity [17]: Dose-dependent effect; Activity [18]: Active; viability at 48 h, 1 µM [19]: 98.1%; viability at 48 h, 5 µM [20]: 96.4%; viability at 48 h, 10 µM [21]: 95.3%; viability at 48 h, 25 µM [22]: 93.9%"
Cc1ccc(N2CCN(c3ccc(C=C4C(=O)c5ccccc5C4=O)cc3)CC2)cc1,6.60,6.41,1.5,62.4,–

# From ChEMBL document CHEMBL3817760, “Design, synthesis and evaluation of novel indandione derivatives as multifunctional agents with cholinesterase inhibition, anti-β-amyloid aggregation, antioxidant and neuroprotection properties against Alzheimer's disease” (Bioorg Med Chem, 2016)
